Test results reported in ChEMBL document CHEMBL1133762, “Aureobasidins: structure-activity relationships for the inhibition of the human MDR1 P-glycoprotein ABC-transporter” (J Med Chem, 2000).
Converted amounts (≈) assume the structure as drawn.

Key:
[1] = test system: Saccharomyces cerevisiae; assay: Minimum growth-inhibitory concentration against Saccharomyces cerevisiae ATCC 9763 by agar dilution method by the suspension of a fungi containing ~5 x 10e (7) cells/mL.; assay type: functional
Procedure, shortened: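 Agar dilution on Sabouraud–dextrose agar plates with graded compound concentrations. A loopful of yeast suspension (about 5 × 10⁷ cells/mL) was streaked on the surface. Plates were incubated at 30 °C for 3 days. MIC is the lowest concentration with no detectable growth.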

[2] = target: T1, ATP-dependent translocase ABCB1 (Homo sapiens, UniProt P08183); assay: Direct comparison of the antifungal activities with the relative Pgp-inhibitory potencies, calculated by comparing ug/mL IC50(or IC20).; assay type: functional
T1 sequence (P08183 whole entry): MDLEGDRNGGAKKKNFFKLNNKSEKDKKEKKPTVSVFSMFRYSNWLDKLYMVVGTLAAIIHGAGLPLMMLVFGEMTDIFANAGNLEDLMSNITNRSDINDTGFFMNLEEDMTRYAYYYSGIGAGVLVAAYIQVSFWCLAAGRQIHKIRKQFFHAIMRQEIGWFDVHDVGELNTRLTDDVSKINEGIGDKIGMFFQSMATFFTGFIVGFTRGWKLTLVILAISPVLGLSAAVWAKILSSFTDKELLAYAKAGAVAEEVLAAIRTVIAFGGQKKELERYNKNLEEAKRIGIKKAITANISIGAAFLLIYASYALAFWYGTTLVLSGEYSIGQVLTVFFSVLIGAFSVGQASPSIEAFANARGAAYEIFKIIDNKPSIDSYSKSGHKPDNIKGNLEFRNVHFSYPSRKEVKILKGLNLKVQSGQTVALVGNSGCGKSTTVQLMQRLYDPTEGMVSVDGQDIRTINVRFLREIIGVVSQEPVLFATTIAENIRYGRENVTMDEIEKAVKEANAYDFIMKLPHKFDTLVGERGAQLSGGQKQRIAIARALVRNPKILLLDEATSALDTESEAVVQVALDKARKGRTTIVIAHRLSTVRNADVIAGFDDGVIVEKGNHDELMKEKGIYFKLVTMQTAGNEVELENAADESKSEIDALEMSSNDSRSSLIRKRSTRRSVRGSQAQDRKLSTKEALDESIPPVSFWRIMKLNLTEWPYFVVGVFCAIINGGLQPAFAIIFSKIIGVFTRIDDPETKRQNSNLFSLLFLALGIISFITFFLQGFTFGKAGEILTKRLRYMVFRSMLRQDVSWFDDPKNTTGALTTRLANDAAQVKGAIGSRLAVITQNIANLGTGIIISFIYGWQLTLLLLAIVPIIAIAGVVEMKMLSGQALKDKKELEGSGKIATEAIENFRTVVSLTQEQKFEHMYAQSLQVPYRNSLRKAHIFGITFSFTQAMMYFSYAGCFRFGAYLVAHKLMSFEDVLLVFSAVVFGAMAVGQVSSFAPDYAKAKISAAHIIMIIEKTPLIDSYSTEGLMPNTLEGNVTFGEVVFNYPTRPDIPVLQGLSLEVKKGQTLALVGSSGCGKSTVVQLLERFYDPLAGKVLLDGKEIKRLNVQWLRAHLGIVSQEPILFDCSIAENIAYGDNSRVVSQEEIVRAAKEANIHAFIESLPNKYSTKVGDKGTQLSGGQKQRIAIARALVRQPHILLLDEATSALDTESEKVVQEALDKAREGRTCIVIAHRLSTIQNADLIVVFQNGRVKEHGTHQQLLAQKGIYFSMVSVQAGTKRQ

[3] = target: P-glycoprotein (ABCB1, MDR1) (Homo sapiens, UniProt P08183); assay: (§1) Human MDR1 Pgp inhibitory activity by using standard calcein-AM efflux method with the human leukemia CEM cells.; assay type: cell-based, CCRF-CEM; settings: probe calcein-AM; for IC50: human, human leukemia CEM cells
Sequence of P-glycoprotein (ABCB1, MDR1) (P08183 whole entry): as above

[4] = target: T1, ATP-dependent translocase ABCB1; assay: as §1; assay type: cell-based, CCRF-CEM
[5] = test system: Saccharomyces cerevisiae; assay: Relative antifungal activity (against Saccharomyces cerevisiae) compared to AbA

| Structure (SMILES) | MIC [1] [µg/mL] | Pgp AbA/analogue ratio [2] | IC20 [3] [nM] | IC50 [4] [nM] | IC50 [3] [nM] | antifungal AbA/analogue ratio [5] |
| --- | --- | --- | --- | --- | --- | --- |
| CC[C@H](C)[C@@H]1NC(=O)[C@@H]2CCCN2C(=O)[C@@H](C)N(C)C(=O)[C@H](Cc2ccc(O)cc2)NC(=O)[C@H](C(C)C)N(C)C(=O)[C@@H]([C@@H](C)CC)OC(=O)[C@H](C(C)(C)O)N(C)C(=O)[C@H](CC(C)C)NC(=O)[C@H](C(C)C)N(C)C1=O | 25 (≈ 24 µM) | 0.4 | 2120 | 5770 | – | – |
| CC[C@H](C)[C@@H]1NC(=O)[C@@H]2CCCN2C(=O)[C@H](Cc2ccccc2)N(C)C(=O)[C@H](Cc2ccccc2)NC(=O)[C@H](C(C)C)N(C)C(=O)[C@@H]([C@@H](C)CC)OC(=O)C(C(C)(C)O)N(C)C(=O)[C@H](CC(C)C)NC(=O)[C@H](C(C)C)N(C)C1=O (some centres not stated) | – | – | 100 | 360 | – | – |
| CC[C@H](C)[C@@H]1NC(=O)[C@@H]2CCCN2C(=O)[C@H](Cc2ccccc2)N(C)C(=O)[C@H](Cc2ccccc2)NC(=O)[C@H](C(C)C)N(C)C(=O)[C@@H]([C@@H](C)CC)OC(=O)[C@@H](C(C)(C)O)N(C)C(=O)[C@H](CC(C)C)NC(=O)[C@H](C(C)C)N(C)C1=O | > 25 | – | 100 | – | 390 | – |
| CC[C@@H](C)[C@@H]1NC(=O)[C@@H]2CCCN2C(=O)[C@H](Cc2ccccc2)N(C)C(=O)[C@H](Cc2ccccc2)NC(=O)[C@H](C(C)C)N(C)C(=O)[C@@H]([C@@H](C)CC)OC(=O)C(=C(C)C)N(C)C(=O)[C@H](CC(C)C)NC(=O)[C@H](C(C)C)N(C)C1=O [listing 1 of 2 here] | – | 12.5 | 60 | – | 180 | < 0.016 |
| CC[C@@H](C)[C@@H]1NC(=O)[C@@H]2CCCN2C(=O)[C@H](Cc2ccccc2)N(C)C(=O)[C@H](Cc2ccccc2)NC(=O)[C@H](C(C)C)N(C)C(=O)[C@@H]([C@@H](C)CC)OC(=O)C(=C(C)C)N(C)C(=O)[C@H](CC(C)C)NC(=O)[C@H](C(C)C)N(C)C1=O [listing 2 of 2 here] | > 25 | – | – | – | – | – |
| CC[C@@H](C)[C@@H]1NC(=O)[C@@H]2CCCN2C(=O)[C@H](Cc2ccccc2)N(C)C(=O)[C@H](Cc2ccccc2)NC(=O)[C@H](C(C)C)N(C)C(=O)[C@@H]([C@@H](C)CC)OC(=O)CN(C)C(=O)[C@H](CC(C)C)NC(=O)[C@H](C(C)C)N(C)C1=O | – | 2.7 | 310 | – | 890 | – |
| CC[C@H](C)[C@@H]1NC(=O)[C@@H]2CCCN2C(=O)[C@H](Cc2ccccc2)N(C)C(=O)[C@H](Cc2ccccc2)NC(=O)[C@H](C(C)C)N(C)C(=O)[C@@H]([C@@H](C)CC)OC(=O)[C@H](C(C)(C)O)N(C)C(=O)[C@H](CC(C)C)NC(=O)[C@H](C(C)C)N(C)C1=O | 0.4 (≈ 0.363 µM) | – | 680 | – | 2270 | – |
| CC[C@@H](C)[C@@H]1NC(=O)[C@@H]2CCCN2C(=O)[C@H](Cc2ccccc2)N(C)C(=O)[C@H](Cc2ccccc2)NC(=O)[C@H](C(C)C)N(C)C(=O)[C@@H](C(C)C)OC(=O)[C@H](C(C)(C)O)N(C)C(=O)[C@H](CC(C)C)NC(=O)[C@H](C(C)C)N(C)C1=O | 0.4 (≈ 0.368 µM) | – | – | – | – | – |
| CC[C@@H](C)[C@@H]1NC(=O)CCCCCCCNC(=O)[C@H](C(C)C)N(C)C(=O)[C@@H]([C@@H](C)CC)OC(=O)[C@H](C(C)(C)O)N(C)C(=O)[C@H](CC(C)C)NC(=O)[C@H](C(C)C)N(C)C1=O [listing 1 of 2 here] | – | 0.4 | 2630 | – | 7420 | < 0.016 |
| CC[C@@H](C)[C@@H]1NC(=O)CCCCCCCNC(=O)[C@H](C(C)C)N(C)C(=O)[C@@H]([C@@H](C)CC)OC(=O)[C@H](C(C)(C)O)N(C)C(=O)[C@H](CC(C)C)NC(=O)[C@H](C(C)C)N(C)C1=O [listing 2 of 2 here] | > 25 | – | – | – | – | – |
| CC[C@H](C)[C@@H]1NC(=O)[C@@H]2CCCN2C(=O)[C@@H](Cc2ccccc2)N(C)C(=O)[C@H](Cc2ccccc2)NC(=O)[C@H](C(C)C)N(C)C(=O)[C@@H]([C@@H](C)CC)OC(=O)[C@H](C(C)(C)O)N(C)C(=O)[C@H](CC(C)C)NC(=O)[C@H](C(C)C)N(C)C1=O | 0.2 (≈ 0.182 µM) | – | 910 | 2730 | – | – |
| CC[C@H](C)[C@@H]1NC(=O)[C@@H]2CCCN2C(=O)[C@H](Cc2ccccc2)N(C)C(=O)[C@H](Cc2ccccc2)NC(=O)[C@H](C(C)C)N(C)C(=O)[C@@H]([C@@H](C)CC)OC(=O)[C@H](C(C)(C)O)N(C)C(=O)[C@H](CC(C)C)NC(=O)[C@@H](C(C)C)N(C)C1=O | > 25 | – | 1800 | > 2730 | – | – |
| CC[C@H](C)[C@@H]1NC(=O)[C@H]2CCCN2C(=O)[C@H](Cc2ccccc2)N(C)C(=O)[C@H](Cc2ccccc2)NC(=O)[C@H](C(C)C)N(C)C(=O)[C@@H]([C@@H](C)CC)OC(=O)[C@H](C(C)(C)O)N(C)C(=O)[C@H](CC(C)C)NC(=O)[C@H](C(C)C)N(C)C1=O | 1.6 (≈ 1.45 µM) | – | 1360 | > 2700 | – | – |
| CC[C@@H](C)[C@@H]1NC(=O)[C@@H]2CCCN2C(=O)[C@H](Cc2ccccc2)N(C)C(=O)[C@H](Cc2ccccc2)NC(=O)[C@H](C(C)C)N(C)C(=O)[C@@H]([C@@H](C)CC)OC(=O)[C@H](C(C)(C)O)N(C)C(=O)[C@H](CC(C)C)NC(=O)C(C(C)C)OC1=O (some centres not stated) [listing 1 of 2 here] | – | 1.4 | 460 | – | 1660 | < 0.016 |
| CC[C@@H](C)[C@@H]1NC(=O)[C@@H]2CCCN2C(=O)[C@H](Cc2ccccc2)N(C)C(=O)[C@H](Cc2ccccc2)NC(=O)[C@H](C(C)C)N(C)C(=O)[C@@H]([C@@H](C)CC)OC(=O)[C@H](C(C)(C)O)N(C)C(=O)[C@H](CC(C)C)NC(=O)C(C(C)C)OC1=O (some centres not stated) [listing 2 of 2 here] | > 25 | – | – | – | – | – |
| CC[C@@H](C)[C@@H]1NC(=O)[C@@H]2CCCN2C(=O)[C@H](Cc2ccccc2)N(C)C(=O)[C@H](C2CCCCC2)NC(=O)[C@H](C(C)C)N(C)C(=O)[C@@H]([C@@H](C)CC)OC(=O)[C@H](C(C)(C)O)N(C)C(=O)[C@H](CC(C)C)NC(=O)[C@H](C(C)C)N(C)C1=O [listing 1 of 2 here] | – | 0.5 | 1450 | – | 5880 | 0.25 |
| CC[C@@H](C)[C@@H]1NC(=O)[C@@H]2CCCN2C(=O)[C@H](Cc2ccccc2)N(C)C(=O)[C@H](C2CCCCC2)NC(=O)[C@H](C(C)C)N(C)C(=O)[C@@H]([C@@H](C)CC)OC(=O)[C@H](C(C)(C)O)N(C)C(=O)[C@H](CC(C)C)NC(=O)[C@H](C(C)C)N(C)C1=O [listing 2 of 2 here] | 1.6 (≈ 1.46 µM) | – | – | – | – | – |
| CC[C@@H](C)[C@@H]1NC(=O)[C@@H]2CCCN2C(=O)[C@H]([C@H](O)c2ccccc2)N(C)C(=O)[C@H](Cc2ccccc2)NC(=O)[C@H](C(C)C)N(C)C(=O)[C@@H]([C@@H](C)CC)OC(=O)[C@H](C(C)C)N(C)C(=O)[C@H](CC(C)C)NC(=O)[C@H](C(C)C)N(C)C1=O [listing 1 of 2 here] | – | 1.7 | 460 | – | 1360 | 0.25 |
| CC[C@@H](C)[C@@H]1NC(=O)[C@@H]2CCCN2C(=O)[C@H]([C@H](O)c2ccccc2)N(C)C(=O)[C@H](Cc2ccccc2)NC(=O)[C@H](C(C)C)N(C)C(=O)[C@@H]([C@@H](C)CC)OC(=O)[C@H](C(C)C)N(C)C(=O)[C@H](CC(C)C)NC(=O)[C@H](C(C)C)N(C)C1=O [listing 2 of 2 here] | 1.7 (≈ 1.54 µM) | – | – | – | – | – |
| CC[C@@H](C)[C@@H]1NC(=O)[C@@H]2CCCN2C(=O)[C@H](Cc2ccccc2)N(C)C(=O)[C@H](Cc2ccccc2)NC(=O)[C@H](C(C)C)N(C)C(=O)[C@@H]([C@@H](C)CC)OC(=O)[C@]2(OC2(C)C)N(C)C(=O)[C@H](CC(C)C)NC(=O)[C@H](C(C)C)N(C)C1=O | – | – | 460 | – | 1550 | – |
| CC[C@@H](C)[C@@H]1NC(=O)[C@@H]2CCCN2C(=O)[C@H](Cc2ccccc2)N(C)C(=O)[C@H](Cc2ccccc2)NC(=O)[C@H](C(C)C)N(C)C(=O)[C@@H]([C@@H](C)CC)OC(=O)[C@H]([C@H](C)CO)N(C)C(=O)[C@H](CC(C)C)NC(=O)[C@H](C(C)C)N(C)C1=O [listing 1 of 2 here] | – | 2.1 | 360 | – | 1090 | 0.06 |
| CC[C@@H](C)[C@@H]1NC(=O)[C@@H]2CCCN2C(=O)[C@H](Cc2ccccc2)N(C)C(=O)[C@H](Cc2ccccc2)NC(=O)[C@H](C(C)C)N(C)C(=O)[C@@H]([C@@H](C)CC)OC(=O)[C@H]([C@H](C)CO)N(C)C(=O)[C@H](CC(C)C)NC(=O)[C@H](C(C)C)N(C)C1=O [listing 2 of 2 here] | 6.3 (≈ 5.72 µM) | – | – | – | – | – |
| CC[C@@H](C)[C@@H]1NC(=O)[C@@H]2CCCN2C(=O)[C@H]([C@H](O)c2ccccc2)N(C)C(=O)[C@H](Cc2ccccc2)NC(=O)[C@H](C(C)C)N(C)C(=O)[C@@H]([C@@H](C)CC)OC(=O)[C@H](C(C)(C)O)N(C)C(=O)[C@H](CC(C)C)NC(=O)[C@H](C(C)C)N(C)C1=O [listing 1 of 2 here] | – | 1 | 810 | – | 2150 | 0.5 |
| CC[C@@H](C)[C@@H]1NC(=O)[C@@H]2CCCN2C(=O)[C@H]([C@H](O)c2ccccc2)N(C)C(=O)[C@H](Cc2ccccc2)NC(=O)[C@H](C(C)C)N(C)C(=O)[C@@H]([C@@H](C)CC)OC(=O)[C@H](C(C)(C)O)N(C)C(=O)[C@H](CC(C)C)NC(=O)[C@H](C(C)C)N(C)C1=O [listing 2 of 2 here] | 0.8 (≈ 0.716 µM) | – | – | – | – | – |
| CC[C@@H](C)[C@@H]1NC(=O)[C@@H]2CCCN2C(=O)[C@H](Cc2ccccc2)N(C)C(=O)[C@H](Cc2ccccc2)NC(=O)[C@H](C(C)C)N(C)C(=O)[C@@H]([C@@H](C)CC)OC(=O)[C@H](C(C)(C)O)N(C)C(=O)[C@H](CC(C)C)NC(=O)[C@H](C(C)C)NC1=O [listing 1 of 2 here] | – | 0.3 | 2670 | – | 7550 | 0.25 |
| CC[C@@H](C)[C@@H]1NC(=O)[C@@H]2CCCN2C(=O)[C@H](Cc2ccccc2)N(C)C(=O)[C@H](Cc2ccccc2)NC(=O)[C@H](C(C)C)N(C)C(=O)[C@@H]([C@@H](C)CC)OC(=O)[C@H](C(C)(C)O)N(C)C(=O)[C@H](CC(C)C)NC(=O)[C@H](C(C)C)NC1=O [listing 2 of 2 here] | 1.6 (≈ 1.47 µM) | – | – | – | – | – |
